Tests used:
SK-Lu-1 cells [1] = experiment: Cell cycle analysis by flow cytometry; format: cell-based, human; conditions: 24 h
In short: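 Log-phase SK-LU-1 cells (3 × 10^5 per 25 cm2 flask) treated 24 h with test compound at 0.08, 0.16 or 0.32 μM. Controls: DMSO 0.05%, ellipticine 1.3 μM, vincristine 0.4 and 4 μM. Cells were PBS-washed and fixed in ice-cold 70% ethanol at −20 °C for 2 h. They were then treated with RNase A (1 mg mL−1, 37 °C, 15 min), stained with PI for 30 min and analysed by flow cytometry.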

SK-Lu-1 cells [2] = experiment: Cell nucleus staining with Hoechst 33342; format: cell-based, human; conditions: 0.08 μM, 0.16 μM, and 0.32 μM, 24 h
[3] = test system: caspase-3/7 activation in human lung SK-LU-1 cancer cells; experiment: Caspase-3/7 assay; format: cell-based; conditions: SK-LU-1 cells, 0.08 μM, 0.16 μM, and 0.32 μM
In short: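 SK-LU-1 cells (2 × 10^5 per well) incubated 5 h at 37 °C, 5% CO2, with test compound at 0.08, 0.16 or 0.32 μM. Controls: ellipticine 1.3 μM, vincristine 4 μM; solvent served as blank. Apo-ONE caspase-3/7 reagent was added, briefly shaken and left at room temperature for 1–18 h. Fluorescence was read at Ex 485/Em 530 nm. Activity = sample RFU minus blank RFU.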

SK-Lu-1 cells [4] = experiment: Annexin V FITC and PI flow cytometry assay for apoptosis; format: cell-based, human; conditions: 24 h; for % Necrotic cells: Annexin-V/PI (Q2-1); for % Late apoptosis cells: Annexin-V/PI (Q2-2); for % Early apoptosis cells: Annexin-V/PI (Q2-4); for % Total apoptosis cells: early + late
In short: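 SK-LU-1 cells (3 × 10^5 per 25 cm2 flask; DMEM, 7–10% FBS, penicillin/streptomycin, 37 °C, 5% CO2) exposed 24 h to test compound. Controls: DMSO 0.5%, ellipticine 1.3 μM, vincristine 0.4 and 4 μM. Cells were harvested, washed in cold PBS and resuspended in annexin-binding buffer. They were stained with FITC-annexin V plus PI (100 μg mL−1 working solution) for 15 min at room temperature, then diluted and analysed by flow cytometry.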

[5] = test system: epidermoid carcinoma (KB, ATCC number CCL-17); conditions: read-out: IC50 KB; KB cells; cited from earlier work
[6] = test system: hepatocellular carcinoma (HepG2, ATCC number HB-8065); conditions: read-out: IC50 HepG2; HepG2 cells; cited from earlier work
[7] = test system: breast (MCF7, HTB-22™) cancer cell line; conditions: read-out: IC50 MCF7; MCF7 cells; cited from earlier work
SK-Lu-1 cells [8] = conditions: read-out: IC50 SK-Lu-1; cited from earlier work
[9] = test system: human embryonic kidney (HEK-293, ATCC number CRL-1573) cell line; conditions: read-out: IC50 Hek-293; non-cancerous Hek-293 cells; cited from earlier work

Structure (SMILES): COc1cccc(C2C3=C(COC3=O)NC3=C2C(=O)c2ccccc2C3=O)c1 (stereo not shown) [5a, 11-(3-Methoxyphenyl)-4,11-dihydrobenzo[g]furo[3,4-b]quinoline-1,5,10(3H)-trione]
- Percentage of cell by phases, % G0/G1 (SK-Lu-1 cells [1]; SK-LU-1, 0.08 μM): 47.91%
- Percentage of cell by phases, % G2/M (SK-Lu-1 cells [1]; SK-LU-1, 0.08 μM): 20.58%
- Percentage of cell by phases, % S (SK-Lu-1 cells [1]; SK-LU-1, 0.08 μM): 30.45%
- Percentage of cell by phases, % G0/G1 (SK-Lu-1 cells [1]; SK-LU-1, 0.16 μM): 0.58%
- Percentage of cell by phases, % G2/M (SK-Lu-1 cells [1]; SK-LU-1, 0.16 μM): 82.17%
- Percentage of cell by phases, % S (SK-Lu-1 cells [1]; SK-LU-1, 0.16 μM): 5.78%
- Percentage of cell by phases, % G0/G1 (SK-Lu-1 cells [1]; SK-LU-1, 0.32 μM): 0.28%
- Percentage of cell by phases, % G2/M (SK-Lu-1 cells [1]; SK-LU-1, 0.32 μM): 84.70%
- Percentage of cell by phases, % S (SK-Lu-1 cells [1]; SK-LU-1, 0.32 μM): 4.05%
- changes in cell morphology (Hoechst staining) (SK-Lu-1 cells [2]): nucleus fragmentation and chromatin condensation
- caspase-3/7 activity as compared to Ellipticine (1.3 μM) [3]: 4-5 fold
- % Necrotic cells (SK-Lu-1 cells [4]; SK-LU-1, 0.08 μM): 0.59%
- % Late apoptosis cells (SK-Lu-1 cells [4]; SK-LU-1, 0.08 μM): 0.82%
- % Early apoptosis cells (SK-Lu-1 cells [4]; SK-LU-1, 0.08 μM): 1.30%
- % Total apoptosis cells (SK-Lu-1 cells [4]; SK-LU-1, 0.08 μM): 2.12%
- % Necrotic cells (SK-Lu-1 cells [4]; SK-LU-1, 0.16 μM): 2.64%
- % Late apoptosis cells (SK-Lu-1 cells [4]; SK-LU-1, 0.16 μM): 2.40%
- % Early apoptosis cells (SK-Lu-1 cells [4]; SK-LU-1, 0.16 μM): 7.23%
- % Total apoptosis cells (SK-Lu-1 cells [4]; SK-LU-1, 0.16 μM): 9.63%
- % Necrotic cells (SK-Lu-1 cells [4]; SK-LU-1, 0.32 μM): 4.68%
- % Late apoptosis cells (SK-Lu-1 cells [4]; SK-LU-1, 0.32 μM): 4.25%
- % Early apoptosis cells (SK-Lu-1 cells [4]; SK-LU-1, 0.32 μM): 11.59%
- % Total apoptosis cells (SK-Lu-1 cells [4]; SK-LU-1, 0.32 μM): 15.84%
- IC50 [5]: 1230 ± 10 nM
- IC50 [6]: 460 ± 10 nM
- IC50 [7]: > 2500 nM
- IC50 (SK-Lu-1 cells [8]): < 40 nM
- IC50 [9]: 9350 ± 440 nM

Reference: paper PMC9361925 (RSC Advances, 2022)
